Data published in ChEMBL document CHEMBL1833940, “Discovery of 3-(2,6-dichloro-3,5-dimethoxy-phenyl)-1-{6-[4-(4-ethyl-piperazin-1-yl)-phenylamino]-pyrimidin-4-yl}-1-methyl-urea (NVP-BGJ398), a potent and selective inhibitor of the fibroblast growth factor receptor family of receptor tyrosine kinase” (J Med Chem, 2011).
pIC50: −log10 of the molar value. Activity calls are given as the source filed them. The calls are words filed in the database; no cut-off is given here.

Columns and labels:
[1] = target: T1, Cytochrome P450 1A2 (Homo sapiens, UniProt P05177); assay: Inhibition of CYP1A2 using CEC as substrate; format: ADME
T1 sequence (P05177 whole entry): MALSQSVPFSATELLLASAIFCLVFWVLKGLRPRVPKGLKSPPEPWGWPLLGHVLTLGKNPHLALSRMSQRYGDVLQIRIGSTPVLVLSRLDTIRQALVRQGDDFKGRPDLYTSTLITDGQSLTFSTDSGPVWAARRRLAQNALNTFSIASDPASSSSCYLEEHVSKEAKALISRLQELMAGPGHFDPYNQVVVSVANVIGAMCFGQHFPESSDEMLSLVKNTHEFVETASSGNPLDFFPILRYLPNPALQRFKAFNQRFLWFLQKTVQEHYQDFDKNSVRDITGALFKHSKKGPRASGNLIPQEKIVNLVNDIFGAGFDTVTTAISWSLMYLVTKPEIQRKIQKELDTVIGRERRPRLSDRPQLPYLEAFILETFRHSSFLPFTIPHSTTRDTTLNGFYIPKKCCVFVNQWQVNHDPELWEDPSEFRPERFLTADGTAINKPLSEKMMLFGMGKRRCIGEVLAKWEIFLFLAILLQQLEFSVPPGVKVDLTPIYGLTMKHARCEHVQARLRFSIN
Summary of the method: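 Human CYP450 inhibition was measured with isoform-specific fluorogenic probe substrates: CEC for 1A2 and 2C19, MFC for 2C9, AMMC for 2D6. Incubation was at 37 °C with an NADPH-regenerating system in 384-well format. Metabolite was quantified by fluorescence, and IC50 was obtained by curve fitting.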

[2] = target: Tyrosine-protein kinase Lck (Homo sapiens, UniProt P06239); assay: Inhibition of recombinant LCK kinase
Summary of the method: (§1)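 Purified recombinant kinases under optimized conditions, with peptide substrates and ATP at each kinase's Km. Phosphorylation was read out by microfluidic mobility shift, and IC50 values were obtained.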

[3] = Tmax in plasma of RT112/luc1 cells implanted athymic nude mouse at 20 mg/kg, po by LC/MS/MS analysis; format: ADME, organism-based; parameters: dose 20 mg/kg, route oral
Summary of the method: (§2)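 Female athymic nude mice carrying subcutaneous RT112/luc1 tumors (ca. 300–400 mm3). Dosing was 5 mg/kg iv by tail vein in NMP/PEG200 (1:9) or 20 mg/kg by oral gavage as a suspension in PEG300/D5W (2:1). Groups (n = 4) were sacrificed from 0.083 to 24 h. Plasma and tumor were measured by LC-MS/MS (LOQ 5 ng/mL, 10 ng/g). Noncompartmental analysis used the linear trapezoidal AUC; F was calculated from dose-normalized AUC.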

[4] = Oral bioavailability RT112/luc1 cells implanted athymic nude mouse; format: ADME, organism-based; conditions: in vivo; summary of the method: as §2
[5] = system: HT1197; assay: Antiproliferative activity against human HT1197 cells after 72 hrs; format: functional, cell-based; conditions: HT1197, 72 h
Summary of the method: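 Bladder cancer lines from ATCC or DSMZ were seeded in 96-well plates (RT4, RT112 at 8500 cells/well; others at 5000 cells/well) in growth medium. Compound dilutions or DMSO were added 24 h later and incubated 72 h. Cells were fixed with glutaraldehyde, stained with 0.05% methylene blue and eluted with 3% HCl, then OD650 nm was read.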

[6] = target: MAP kinase-interacting serine/threonine-protein kinase 2 (Homo sapiens, UniProt Q9HBH9); assay: Inhibition of recombinant MNK2; summary of the method: as §1
[7] = target: Cyclin-dependent kinase 1 (Homo sapiens, UniProt P06493); assay: Inhibition of recombinant CDK1
Cyclin-dependent kinase 1, sequence (P06493 whole entry): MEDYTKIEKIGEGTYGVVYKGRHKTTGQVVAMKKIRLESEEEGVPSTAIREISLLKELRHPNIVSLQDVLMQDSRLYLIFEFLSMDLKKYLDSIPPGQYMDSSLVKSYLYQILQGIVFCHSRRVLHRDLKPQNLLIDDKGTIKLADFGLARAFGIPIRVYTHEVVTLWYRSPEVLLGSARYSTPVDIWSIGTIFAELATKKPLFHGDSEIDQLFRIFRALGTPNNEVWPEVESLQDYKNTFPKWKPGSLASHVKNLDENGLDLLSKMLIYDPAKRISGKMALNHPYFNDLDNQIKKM
Summary of the method: (§3)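 Purified recombinant kinases under optimized conditions with peptide substrates. ATP was set at each kinase's Km. Phosphorylation was read by microfluidic mobility-shift separation of substrate and product; IC50 determined.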

[8] = target: Focal adhesion kinase 1 (Homo sapiens, UniProt Q05397); assay: Inhibition of recombinant FAK; summary of the method: as §3
[9] = target: Tyrosine-protein kinase JAK1 (Homo sapiens, UniProt P23458); assay: Inhibition of recombinant JAK1; summary of the method: as §3
Tyrosine-protein kinase JAK1, sequence (P23458 whole entry): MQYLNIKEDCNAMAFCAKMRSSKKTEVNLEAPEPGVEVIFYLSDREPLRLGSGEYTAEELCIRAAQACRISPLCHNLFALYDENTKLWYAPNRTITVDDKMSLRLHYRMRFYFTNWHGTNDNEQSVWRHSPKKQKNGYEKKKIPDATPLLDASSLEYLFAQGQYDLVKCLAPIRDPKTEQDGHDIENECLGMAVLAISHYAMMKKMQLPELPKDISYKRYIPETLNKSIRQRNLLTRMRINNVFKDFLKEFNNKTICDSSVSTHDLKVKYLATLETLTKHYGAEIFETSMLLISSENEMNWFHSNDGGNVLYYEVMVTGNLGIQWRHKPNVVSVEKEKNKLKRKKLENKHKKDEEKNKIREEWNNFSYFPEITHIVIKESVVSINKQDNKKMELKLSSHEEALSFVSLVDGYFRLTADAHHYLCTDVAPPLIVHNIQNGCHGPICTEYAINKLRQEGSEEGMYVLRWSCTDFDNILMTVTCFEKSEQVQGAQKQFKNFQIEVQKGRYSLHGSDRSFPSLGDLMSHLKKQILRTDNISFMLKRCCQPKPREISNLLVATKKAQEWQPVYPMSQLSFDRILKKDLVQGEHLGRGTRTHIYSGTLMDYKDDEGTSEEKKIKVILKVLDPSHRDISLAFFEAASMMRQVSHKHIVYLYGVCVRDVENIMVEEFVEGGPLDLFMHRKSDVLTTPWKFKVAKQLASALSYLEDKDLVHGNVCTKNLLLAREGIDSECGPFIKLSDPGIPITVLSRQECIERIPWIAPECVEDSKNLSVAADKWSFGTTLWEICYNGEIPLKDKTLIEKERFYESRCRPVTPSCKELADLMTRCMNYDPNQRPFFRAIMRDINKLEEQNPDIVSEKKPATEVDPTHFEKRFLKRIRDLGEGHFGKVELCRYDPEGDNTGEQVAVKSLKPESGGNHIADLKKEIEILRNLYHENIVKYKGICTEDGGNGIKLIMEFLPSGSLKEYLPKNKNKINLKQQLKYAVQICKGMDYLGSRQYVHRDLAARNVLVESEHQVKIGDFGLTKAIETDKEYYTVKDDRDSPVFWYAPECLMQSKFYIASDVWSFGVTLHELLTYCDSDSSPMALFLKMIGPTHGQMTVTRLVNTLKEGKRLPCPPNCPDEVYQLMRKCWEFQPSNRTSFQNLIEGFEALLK

[10] = target: Rho-associated protein kinase 2 (Homo sapiens, UniProt O75116); assay: Inhibition of recombinant ROCK2; summary of the method: as §3
[11] = target: Phosphatidylinositol 3-kinase catalytic subunit type 3 (Homo sapiens, UniProt Q8NEB9); assay: Inhibition of recombinant VPS34 by luminescent kinase assay
Phosphatidylinositol 3-kinase catalytic subunit type 3, sequence (Q8NEB9 whole entry): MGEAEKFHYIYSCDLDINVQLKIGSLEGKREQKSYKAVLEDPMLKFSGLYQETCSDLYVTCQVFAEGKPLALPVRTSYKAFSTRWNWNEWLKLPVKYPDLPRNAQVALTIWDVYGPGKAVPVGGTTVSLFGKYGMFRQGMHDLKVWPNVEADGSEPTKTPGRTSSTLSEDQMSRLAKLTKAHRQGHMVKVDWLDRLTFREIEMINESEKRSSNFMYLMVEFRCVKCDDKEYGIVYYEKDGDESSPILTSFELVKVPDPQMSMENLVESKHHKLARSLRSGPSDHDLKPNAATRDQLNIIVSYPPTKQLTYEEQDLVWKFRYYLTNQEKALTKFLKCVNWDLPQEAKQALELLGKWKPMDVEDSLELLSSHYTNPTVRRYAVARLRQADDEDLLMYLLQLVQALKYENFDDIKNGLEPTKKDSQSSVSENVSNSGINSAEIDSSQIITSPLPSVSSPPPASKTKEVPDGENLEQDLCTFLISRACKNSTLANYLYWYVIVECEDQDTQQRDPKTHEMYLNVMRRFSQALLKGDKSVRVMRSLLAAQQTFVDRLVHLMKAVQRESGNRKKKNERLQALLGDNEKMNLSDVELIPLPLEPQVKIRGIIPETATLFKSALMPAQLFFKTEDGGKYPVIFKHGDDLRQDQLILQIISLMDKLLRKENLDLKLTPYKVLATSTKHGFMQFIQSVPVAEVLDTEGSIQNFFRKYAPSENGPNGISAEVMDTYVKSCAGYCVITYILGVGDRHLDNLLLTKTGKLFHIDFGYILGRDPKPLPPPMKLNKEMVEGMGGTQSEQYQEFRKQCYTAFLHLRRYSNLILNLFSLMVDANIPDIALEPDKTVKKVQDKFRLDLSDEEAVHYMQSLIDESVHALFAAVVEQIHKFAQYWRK

[12] = target: Serine/threonine-protein kinase WNK1 (Homo sapiens, UniProt Q9H4A3); assay: Inhibition of recombinant WNK1; summary of the method: as §3
Serine/threonine-protein kinase WNK1, sequence (Q9H4A3 whole entry): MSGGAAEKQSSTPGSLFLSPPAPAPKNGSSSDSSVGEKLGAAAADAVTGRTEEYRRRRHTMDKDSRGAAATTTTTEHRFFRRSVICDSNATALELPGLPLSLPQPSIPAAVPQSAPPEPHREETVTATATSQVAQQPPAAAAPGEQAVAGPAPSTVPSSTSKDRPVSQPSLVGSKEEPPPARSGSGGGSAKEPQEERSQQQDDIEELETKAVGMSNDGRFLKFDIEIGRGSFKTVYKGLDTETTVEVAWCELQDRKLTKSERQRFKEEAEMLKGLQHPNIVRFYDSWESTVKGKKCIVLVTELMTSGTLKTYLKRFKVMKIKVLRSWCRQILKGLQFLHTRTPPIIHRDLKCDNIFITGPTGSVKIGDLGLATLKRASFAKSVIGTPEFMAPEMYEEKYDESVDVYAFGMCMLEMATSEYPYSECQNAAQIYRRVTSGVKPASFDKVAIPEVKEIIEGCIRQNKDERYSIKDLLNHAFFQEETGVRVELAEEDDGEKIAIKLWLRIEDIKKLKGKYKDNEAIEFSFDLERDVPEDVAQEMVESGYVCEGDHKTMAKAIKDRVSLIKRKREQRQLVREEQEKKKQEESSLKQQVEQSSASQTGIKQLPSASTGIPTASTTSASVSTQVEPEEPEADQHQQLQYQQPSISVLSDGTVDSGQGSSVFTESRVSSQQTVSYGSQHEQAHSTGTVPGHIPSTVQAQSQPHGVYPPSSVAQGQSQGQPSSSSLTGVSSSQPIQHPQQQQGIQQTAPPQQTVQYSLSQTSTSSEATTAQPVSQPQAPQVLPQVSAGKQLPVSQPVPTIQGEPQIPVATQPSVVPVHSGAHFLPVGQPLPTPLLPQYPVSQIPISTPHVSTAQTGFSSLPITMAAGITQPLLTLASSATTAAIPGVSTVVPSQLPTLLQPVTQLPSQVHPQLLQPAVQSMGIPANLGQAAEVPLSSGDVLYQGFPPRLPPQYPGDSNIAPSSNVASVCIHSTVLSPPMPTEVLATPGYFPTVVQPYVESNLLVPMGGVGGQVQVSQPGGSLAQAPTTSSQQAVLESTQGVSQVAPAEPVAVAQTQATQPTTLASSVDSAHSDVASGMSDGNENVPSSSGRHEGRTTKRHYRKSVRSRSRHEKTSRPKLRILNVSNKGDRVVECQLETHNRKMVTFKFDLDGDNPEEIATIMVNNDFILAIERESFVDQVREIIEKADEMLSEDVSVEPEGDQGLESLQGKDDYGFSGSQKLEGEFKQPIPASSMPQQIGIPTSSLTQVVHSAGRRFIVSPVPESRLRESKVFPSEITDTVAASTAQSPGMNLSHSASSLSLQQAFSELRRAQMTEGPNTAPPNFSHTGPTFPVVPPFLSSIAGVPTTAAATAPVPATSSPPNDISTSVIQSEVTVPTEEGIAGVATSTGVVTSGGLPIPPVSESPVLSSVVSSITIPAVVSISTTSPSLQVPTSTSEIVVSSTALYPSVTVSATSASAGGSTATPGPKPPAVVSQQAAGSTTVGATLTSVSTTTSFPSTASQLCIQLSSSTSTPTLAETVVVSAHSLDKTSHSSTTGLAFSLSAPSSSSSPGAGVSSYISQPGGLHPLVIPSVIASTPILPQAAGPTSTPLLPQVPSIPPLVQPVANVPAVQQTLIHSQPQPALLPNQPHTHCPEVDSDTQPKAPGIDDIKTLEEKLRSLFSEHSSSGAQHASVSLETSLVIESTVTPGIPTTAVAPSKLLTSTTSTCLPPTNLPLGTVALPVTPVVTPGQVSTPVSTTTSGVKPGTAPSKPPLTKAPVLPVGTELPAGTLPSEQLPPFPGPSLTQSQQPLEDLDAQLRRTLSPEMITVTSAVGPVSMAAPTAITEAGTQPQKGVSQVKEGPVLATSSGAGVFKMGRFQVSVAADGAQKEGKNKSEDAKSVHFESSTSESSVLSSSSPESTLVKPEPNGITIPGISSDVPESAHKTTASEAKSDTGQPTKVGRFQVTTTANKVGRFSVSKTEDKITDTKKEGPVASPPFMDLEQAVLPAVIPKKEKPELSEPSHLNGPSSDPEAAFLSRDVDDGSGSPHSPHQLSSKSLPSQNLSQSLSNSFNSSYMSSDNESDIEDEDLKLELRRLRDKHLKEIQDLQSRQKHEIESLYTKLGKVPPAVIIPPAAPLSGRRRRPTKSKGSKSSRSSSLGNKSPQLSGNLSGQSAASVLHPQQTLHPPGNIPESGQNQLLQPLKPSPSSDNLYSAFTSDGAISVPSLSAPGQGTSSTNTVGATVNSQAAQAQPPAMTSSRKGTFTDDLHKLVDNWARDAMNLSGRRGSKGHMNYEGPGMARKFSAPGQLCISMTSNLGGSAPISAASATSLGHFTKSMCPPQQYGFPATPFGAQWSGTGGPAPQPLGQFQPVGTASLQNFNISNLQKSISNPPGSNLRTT

[13] = system: Mus musculus; assay: Toxicity in athymic nude mouse xenografted with human RT112 cells assessed as weight loss at 10 mg/kg, po administered for 12 days; format: organism-based, RT-112; parameters: dose 10 mg/kg, route oral; conditions: in vivo, 288 h
Summary of the method: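 Female athymic nude mice carried orthotopic RT112/luc1 bladder tumors. Starting 14 days after inoculation, they were dosed orally at 0, 10 or 30 mg/kg/qd for 12 days as a suspension in PEG300/D5W (2:1). Body weight was recorded during treatment. Data are means ± SEM; ANOVA with Dunnett's test versus vehicle.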

[14] = system: RT-112; assay: Antitumor activity against human RT112 cells xenografted in nude Rowett rat assessed as tumour stasis at 5 mg/kg, po qd administered for 20 days; format: functional, organism-based; parameters: dose 5 mg/kg
Summary of the method: (§4)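 Female nude Rowett rats aged 6–9 weeks were given 1×10^6 RT112 cells subcutaneously in HBSS/50% Matrigel. Treatment began at about 100 mm3 mean tumor volume (n = 8): monophosphate salt in acetate buffer pH 4.6/PEG300 (1:1) by gavage, 5 mL/kg, at 5, 10, 15 mg/kg/qd free base for 20 days. Tumors were measured by caliper (L×W×H×π/6). Readouts were T/C and % regression from start volume.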

[15] = system: RT-112; assay: Antitumor activity against human RT112 cells xenografted in nude Rowett rat assessed as tumour regression at 10 mg/kg, po qd administered for 20 days; format: functional; summary of the method: as §4
[16] = system: Rattus norvegicus; assay: Toxicity in nude Rowett rat xenografted with human RT112 cells assessed as weight loss at 10 mg/kg, po qd administered for 20 days; format: organism-based, RT-112; parameters: dose 10 mg/kg, route oral; conditions: in vivo, 480 h
Summary of the method: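 Female nude Rowett rats carried subcutaneous RT112 tumors (1 × 10^6 cells in Matrigel), starting at about 100 mm3. The monophosphate salt was gavaged daily for 20 days at 5, 10 or 15 mg/kg (free base) in acetate buffer pH 4.6/PEG300 (1:1), n = 8. Body weight and morbidity were monitored; ANOVA with Dunnett's test.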

[17] = system: Tumour; assay: Drug uptake in tumor of nude rowett rat bearing human RT112 cells at 4.25 mg/kg, po administered as a single dose after 7 hrs by LC-MS/MS analysis; format: ADME, organism-based, Neoplasm, RT-112; parameters: dose 4.25 mg/kg, route oral; conditions: in vivo
Summary of the method: (§5)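 Nude Rowett rats bearing subcutaneous RT112 tumors (n = 4) received a single gavage of monophosphate salt at 4.25 or 8.51 mg/kg free base in acetate buffer pH 4.6/PEG300. Tumors were collected at intervals after dosing, frozen and homogenized in an equal volume of ice-cold PBS. Compound levels were measured by LC-MS/MS (LOQ 3 ng/mL).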

[18] = system: Tumour; assay: Drug uptake in tumour of nude Rowett rat bearing human RT112 cells at 8.51 mg/kg, po administered as a single dose after 7 hrs by LC-MS/MS analysis; format: ADME, organism-based, Neoplasm, RT-112; parameters: dose 8.51 mg/kg, route oral; conditions: in vivo; summary of the method: as §5

CCN1CCN(c2ccc(Nc3cc(N(C)C(=O)Nc4c(Cl)c(OC)cc(OC)c4Cl)ncn3)cc2)CC1.O=P(O)(O)O [INFIGRATINIB PHOSPHATE]
pIC50 [1]: < 5.00
pIC50 [2]: 5.60
Tmax [3]: 1 h
bioavailability [4]: 32%
pIC50 [5]: 5.94
pIC50 [6]: < 5.00
pIC50 [7]: < 5.00
pIC50 [8]: < 5.00
pIC50 [9]: < 5.00
pIC50 [10]: < 5.00
pIC50 [11]: < 5.00
pIC50 [12]: < 5.00
Activity [13]: Non-toxic
Activity [14]: Active
Activity [15]: 66%
Activity [16]: 4%
Drug uptake [17]: 0.65 nmol/g
Drug uptake [18]: 1.52 nmol/g
